Structures can show the parent of a compound that is named as a salt.
Assays:
Assay type in all cases: cell-based
[1] = Cytotoxicity against human K562/A02 cells assessed as cell viability after 48 hrs by MTT assay; details: K562/A02, 48 h
Procedure, shortened: (§1)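 K562 and ADM-resistant, P-gp-overexpressing K562/A02 cells seeded at 1~2×10^4 per well, grown 24 h, then given graded compound doses in medium. Exposure 48 h, 37 °C, 5% CO2. MTT added for a further 4 h, absorbance read at 570 nm. IC50 taken from dose–response curves. Each experiment run three times.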

K562/A02 [2] = experiment: Reversal of P-gp-mediated resistance to adriamycin in human K562/A02 cells assessed as reduction in adriamycin IC50 at 5 uM after 48 hrs by MTT assay relative to control
Procedure, shortened: (§2)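 K562/A02 cells in RPMI 1640 with 10% FBS, seeded and grown 24 h. Cells given a series of ADM concentrations with or without modulator at 5 μM for 48 h at 37 °C. MTT added for 4 h, A570 read. ADM IC50 from dose–response curves. RF = IC50 without modulator / IC50 with modulator. Triplicates, three independent repeats.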

K562 = experiment: Cytotoxicity against human K562 cells assessed as cell viability after 48 hrs by MTT assay; details: K562, 48 h; procedure, shortened: as §1
[3] = (§3) Reversal of P-gp-mediated resistance to adriamycin in human K562/A02 cells assessed as reduction in adriamycin IC50 after 48 hrs by MTT assay; details: K562/A02, 48 h; procedure, shortened: as §2
K562/A02 [4] = experiment: Reversal of P-gp-mediated resistance to adriamycin in human K562/A02 cells assessed as reduction in adriamycin IC50 at 0.31 uM after 48 hrs by MTT assay relative to control
Procedure, shortened: (§4)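 K562/A02 cells in RPMI 1640 with 10% FBS, grown 24 h. Cells exposed 48 h at 37 °C to graded ADM concentrations, with or without modulator at 0.078–2.5 μM. MTT added for 4 h, A570 read. Reversal fold = ADM IC50 without modulator / ADM IC50 with modulator. Three independent experiments, mean±SEM.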

K562/A02 [5] = experiment: Inhibition of P-gp-mediated adriamycin efflux in human K562/A02 cells assessed as increase in intracellular accumulation of adriamycin preincubated for 60 mins followed by adriamycin addition measured after 90 mins by flow cytometry
Procedure, shortened: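 K562/A02 cells seeded at 1.5×10^5 per well. Modulator (0.5, 2.5 or 5 μM) or 0.1% DMSO vehicle pre-incubated 60 min. ADM 20 μM then added for 90 min. Cells washed three times in PBS at 4 °C. Retained ADM read as mean fluorescence intensity by flow cytometry. Means±SD of two independent experiments.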

K562/A02 [6] = experiment: Reversal of P-gp-mediated resistance to adriamycin in human K562/A02 cells assessed as reduction in adriamycin IC50 at 2.5 uM after 48 hrs by MTT assay relative to control; procedure, shortened: as §4
K562/A02 [7] = experiment: Reversal of P-gp-mediated resistance to adriamycin in human K562/A02 cells assessed as reduction in adriamycin IC50 at 0.078 uM after 48 hrs by MTT assay relative to control; procedure, shortened: as §4
K562/A02 [8] = experiment: Reversal of P-gp-mediated resistance to adriamycin in human K562/A02 cells assessed as reduction in adriamycin IC50 at 0.156 uM after 48 hrs by MTT assay relative to control; procedure, shortened: as §4
K562/A02 [9] = experiment: Reversal of P-gp-mediated resistance to adriamycin in human K562/A02 cells assessed as reduction in adriamycin IC50 at 1.25 uM after 48 hrs by MTT assay relative to control; procedure, shortened: as §4
K562/A02 [10] = experiment: Potency index, ratio of verapamil to compound for inhibition of P-gp-mediated adriamycin efflux in human K562/A02 cells assessed as intracellular adriamycin accumulation at 5 uM
K562/A02 [11] = experiment: Reversal of P-gp-mediated resistance to adriamycin in human K562/A02 cells assessed as reduction in adriamycin IC50 at 0.625 uM after 48 hrs by MTT assay relative to control; procedure, shortened: as §4
K562/A02 [12] = experiment: Inhibition of P-gp-mediated adriamycin efflux in human K562/A02 cells assessed as intracellular adriamycin accumulation at 5 uM preincubated for 60 mins followed by adriamycin addition measured after 90 mins by flow cytometry
Procedure, shortened: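 K562/A02 cells (ADM-induced, P-gp-overexpressing) seeded at 1.5×10^5/well; modulator or 0.1% DMSO vehicle pre-incubated 60 min, then 20 μM ADM added for 90 min; cells washed three times with PBS at 4°C; retained intracellular ADM read as mean fluorescence intensity by flow cytometry; means±SD of two independent experiments.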

K562/A02 [13] = experiment: as §3; procedure, shortened: as §2

Structure (SMILES) | IC50 [1] | fold change (FC) (K562/A02 [2]) | IC50 (K562) | other results
COc1cc2c(cc1OC)CN(CCn1cc(COc3ccc(C)cc3)nn1)CC2 | > 100 µM | 6.2 | > 100 µM | 
COc1cc2c(cc1OC)CN(CCn1cc(COc3ccc(C)c(C)c3)nn1)CC2 | > 100 µM | 9.1 | > 100 µM | 
COc1cccc2c1C(=O)c1c(O)c3c(c(O)c1C2=O)C[C@@](O)(C(=O)CO)C[C@@H]3O[C@H]1C[C@H](N)[C@H](O)[C@H](C)O1 [DOXORUBICIN HYDROCHLORIDE] | 38 µM |  | 6.23 µM | 
COc1cc2c(cc1OC)CN(CCn1cc(COc3ccccc3OC)nn1)CC2 | > 100 µM | 4.1 | > 100 µM | 
COc1cc2c(cc1OC)CN(CCn1cc(COc3ccc(C(C)C)cc3)nn1)CC2 | > 100 µM | 7.7 | > 100 µM | 
CCc1ccc(OCc2cn(-c3ccc(CCN4CCc5cc(OC)c(OC)cc5C4)cc3)nn2)cc1 | > 100 µM | 9.1 | > 100 µM | 
COc1cc2c(cc1OC)CN(CCn1cc(COc3ccc(C)cc3C)nn1)CC2 | > 100 µM | 4.6 | > 100 µM | 
COc1cc2c(cc1OC)CN(CCc1ccc(-n3cc(COc4ccccc4NC(=O)c4ccccc4)nn3)cc1)CC2 | > 100 µM | 23 | > 100 µM | EC50 [3]: 0.484 µM
COc1ccc(CCN(C)CCCC(C#N)(c2ccc(OC)c(OC)c2)C(C)C)cc1OC (stereo unspecified) |  |  | 65.3 µM | 
COc1cc2c(cc1OC)CN(CCc1ccc(-n3cc(COc4cccc5ccccc45)nn3)cc1)CC2 | > 100 µM | 21 | > 100 µM | 
COc1cc2c(cc1OC)CN(CCn1cc(COc3cccc4ccccc34)nn1)CC2 | > 100 µM | 5.7 | > 100 µM | 
CCc1ccc(OCc2cn(CCN3CCc4cc(OC)c(OC)cc4C3)nn2)cc1 | > 100 µM | 6.1 | > 100 µM | 
COc1ccc(OCc2cn(CCN3CCc4cc(OC)c(OC)cc4C3)nn2)cc1 | > 100 µM | 3.4 | > 100 µM | 
COc1cc2c(cc1OC)CN(CCc1ccc(-n3cc(COc4ccc5ccccc5c4)nn3)cc1)CC2 | > 100 µM | 8.5 | > 100 µM | 
COc1cc2c(cc1OC)CN(CCn1cc(COc3ccc([N+](=O)[O-])cc3)nn1)CC2 | > 100 µM | 3.1 | > 100 µM | 
COc1cc2c(cc1OC)CN(CCc1ccc(-n3cc(COc4ccc(OC(F)(F)F)cc4)nn3)cc1)CC2 | > 100 µM | 5.9 | 37.4 µM | 
COc1cc2c(cc1OC)CN(CCc1ccc(-n3cc(COc4ccc(C(C)C)cc4)nn3)cc1)CC2 | > 100 µM | 9.2 | > 100 µM | 
COc1cc2c(cc1OC)CN(CCc1ccc(-n3cc(COc4ccccc4)nn3)cc1)CC2 | > 100 µM | 31.4 | > 100 µM | fold change (FC) (K562/A02 [4]): 7.2; inhibition (K562/A02 [5]): Dose-dependent effect; fold change (FC) (K562/A02 [6]): 20.3; fold change (FC) (K562/A02 [7]): 1.6; fold change (FC) (K562/A02 [8]): 2.2; fold change (FC) (K562/A02 [9]): 16.9; Ratio (K562/A02 [10]): 1.5; fold change (FC) (K562/A02 [11]): 11.3; Flu intensity (K562/A02 [12]): 1280; EC50 [3]: 0.193 µM; Activity (K562/A02 [13]): Dose-dependent effect
COc1cc2c(cc1OC)CN(CCn1cc(COc3ccc4ccccc4c3)nn1)CC2 | > 100 µM | 3.6 | > 100 µM | 
COc1cc2c(cc1OC)CN(CCc1ccc(-n3cc(COc4cccc5cccnc45)nn3)cc1)CC2 | > 100 µM | 10 | 28 µM | 
COc1cc2c(cc1OC)CN(CCn1cc(COc3ccc(F)cc3)nn1)CC2 | > 100 µM | 2.7 | > 100 µM | 
COc1cc2c(cc1OC)CN(CCn1cc(COc3ccc(C(C)(C)C)cc3)nn1)CC2 | > 100 µM | 20.4 | > 100 µM | 
COc1ccc(OCc2cn(-c3ccc(CCN4CCc5cc(OC)c(OC)cc5C4)cc3)nn2)cc1 | > 100 µM | 3.5 | > 100 µM | 
COc1cc2c(cc1OC)CN(CCn1cc(COc3ccccc3C(C)(C)C)nn1)CC2 | > 100 µM | 9.6 | > 100 µM | 
COc1cc2c(cc1OC)CN(CCc1ccc(-n3cc(COc4ccc(C)cc4)nn3)cc1)CC2 | > 100 µM | 5.8 | > 100 µM | 
COc1cc2c(cc1OC)CN(CCc1ccc(-n3cc(COc4ccccc4[N+](=O)[O-])nn3)cc1)CC2 | > 100 µM | 7.4 | 48.8 µM | 
COc1cc2c(cc1OC)CN(CCc1ccc(-n3cc(COc4ccc(C(C)(C)C)cc4)nn3)cc1)CC2 | > 100 µM | 9.3 | 21.1 µM | 
COc1cc2c(cc1OC)CN(CCc1ccc(-n3cc(COc4ccc([N+](=O)[O-])cc4)nn3)cc1)CC2 | > 100 µM | 5.4 | 49.2 µM | 
COc1ccc(C(=O)Nc2ccccc2C(=O)Nc2ccc(CCN3CCc4cc(OC)c(OC)cc4C3)cc2)cc1OC | 50.1 µM | 30.4 | 19.6 µM | 

Source: ChEMBL document CHEMBL3779819, “Design, synthesis and biological evaluation of LBM-A5 derivatives as potent P-glycoprotein-mediated multidrug resistance inhibitors” (Bioorg Med Chem, 2016)
